Experimental data reported in ChEMBL document CHEMBL1154044, “5-Nitro-2-furyl derivative actives against Trypanosoma cruzi: preliminary in vivo studies” (Eur J Med Chem, 2009).
The source made the active and inactive calls. The rule behind the calls is not given here.

Columns and labels:
[1] = system: Mus musculus; experiment: Toxicity in CD1 mouse brain at 300 mg/kg, ip after 3 days by histological study; type: organism-based; set-up: dose 300 mg/kg, route intraperitoneal; settings: in vivo, 72 h
In short: (§1)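 Healthy female CD1 mice (20–22 g), 5–7 per group, given a single oral (intragastric) or i.p. dose in saline:Tween 80 (4:1) vehicle. Sacrificed on day 3 after ether anaesthesia. Organs fixed in 10% aqueous formalin for histology. Scored against untreated animals from no change to +++ (many changes).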

[2] = system: Mus musculus; experiment: Toxicity in CD1 mouse brain at 450 mg/kg, po after 3 days by histological study; type: organism-based; set-up: dose 450 mg/kg, route oral; settings: in vivo, 72 h; in short: as §1
[3] = system: Mus musculus; experiment: Toxicity in CD1 mouse liver at 450 mg/kg, po after 3 days by histological study; type: organism-based; set-up: dose 450 mg/kg, route oral; settings: in vivo, 72 h; in short: as §1
[4] = system: Mus musculus; experiment: Toxicity in CD1 mouse assessed as decrease in weight respect to day zero at 300 mg/kg, po after 3 days; type: organism-based; set-up: dose 300 mg/kg, route oral; scale not given: the % may be the effect or the level left; settings: in vivo, 72 h
In short: (§2)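 Healthy 2-month-old female CD1 mice (20–22 g, 5–7 per group) received one dose. Oral doses of 450 or 300 mg/kg were given by intragastric syringe; i.p. doses of 300 or 150 mg/kg by injection. Drugs were suspended in saline:Tween 80 (4:1), and a vehicle-only control was included. Mice were weighed and observed daily for 3 days. Weight change is expressed as percent relative to day zero.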

[5] = system: Mus musculus; experiment: Toxicity in CD1 mouse liver at 300 mg/kg, ip after 3 days by histological study; type: organism-based; set-up: dose 300 mg/kg, route intraperitoneal; settings: in vivo, 72 h; in short: as §1
[6] = system: Mus musculus; experiment: Toxicity in CD1 mouse kidney at 300 mg/kg, ip after 3 days by histological study; type: organism-based; set-up: dose 300 mg/kg, route intraperitoneal; settings: in vivo, 72 h; in short: as §1
[7] = system: Mus musculus; experiment: Toxicity in CD1 mouse assessed as survival at 300 mg/kg, po after 3 days; type: organism-based; set-up: dose 300 mg/kg, route oral; settings: in vivo, 72 h
In short: (§3)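 Healthy 2-month-old female CD1 mice (20–22 g), groups of 5–7, given one oral dose by intragastric syringe or one i.p. injection. Compound suspended in saline:Tween 80 (4:1) with sonication just before dosing; vehicle-treated controls included. Weighed and observed daily over 3 days for skin, physical aspect, activity and faeces; survival recorded at day 3.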

[8] = system: Mus musculus; experiment: Toxicity in CD1 mouse assessed as decrease in weight respect to day zero at 150 mg/kg, ip after 3 days; type: organism-based; set-up: dose 150 mg/kg, route intraperitoneal; scale not given: the % may be the effect or the level left; settings: in vivo, 72 h; in short: as §2
[9] = system: Mus musculus; experiment: Toxicity in CD1 mouse kidney at 450 mg/kg, po after 3 days by histological study; type: organism-based; set-up: dose 450 mg/kg, route oral; settings: in vivo, 72 h; in short: as §1
[10] = system: Mus musculus; experiment: Toxicity in CD1 mouse assessed as decrease in weight respect to day zero at 450 mg/kg, po after 3 days; type: organism-based; set-up: dose 450 mg/kg, route oral; scale not given: the % may be the effect or the level left; settings: in vivo, 72 h; in short: as §2
[11] = system: Mus musculus; experiment: Toxicity in CD1 mouse assessed as survival at 300 mg/kg, ip after 3 days; type: organism-based; set-up: dose 300 mg/kg, route intraperitoneal; settings: in vivo, 72 h; in short: as §3
[12] = system: Mus musculus; experiment: Toxicity in CD1 mouse lung at 300 mg/kg, ip after 3 days by histological study; type: organism-based; set-up: dose 300 mg/kg, route intraperitoneal; settings: in vivo, 72 h; in short: as §1
[13] = system: Trypanosoma cruzi; experiment: Antitrypanosomal activity against Trypanosoma cruzi infected in po dosed CD1 mouse assessed as prevention of inflammatory infiltrates in heart administered daily for 14 days measured on day 45; type: functional, organism-based
In short: (§4)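 T. cruzi, a Uruguayan patient isolate, was inoculated intradermally into 2-month-old female CD1 mice (20–22 g). Dosing began on day 15 after parasitaemia was observed. Drugs were suspended in saline:Tween 80 (4:1) and given by intragastric syringe once daily for 14 days, with untreated controls. On day 45 after treatment start, heart and muscle sections were scored by two independent observers for amastigotes and inflammatory infiltrates. Groups had 5–7 mice.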

[14] = system: Mus musculus; experiment: Toxicity in CD1 mouse assessed as survival at 150 mg/kg, ip after 3 days; type: organism-based; set-up: dose 150 mg/kg, route intraperitoneal; settings: in vivo, 72 h; in short: as §3
[15] = system: Mus musculus; experiment: Toxicity in CD1 mouse heart at 300 mg/kg, ip after 3 days by histological study; type: organism-based; set-up: dose 300 mg/kg, route intraperitoneal; settings: in vivo, 72 h; in short: as §1
[16] = system: Mus musculus; experiment: Toxicity in CD1 mouse lung at 450 mg/kg, po after 3 days by histological study; type: organism-based; set-up: dose 450 mg/kg, route oral; settings: in vivo, 72 h; in short: as §1
[17] = system: Trypanosoma cruzi; experiment: Antitrypanosomal activity against Trypanosoma cruzi infected in po dosed CD1 mouse assessed as prevention of amastigote nest in heart administered daily for 14 days measured on day 45; type: functional, organism-based; in short: as §4
[18] = system: Mus musculus; experiment: Toxicity in CD1 mouse intestine at 300 mg/kg, ip after 3 days by histological study; type: organism-based; set-up: dose 300 mg/kg, route intraperitoneal; settings: in vivo, 72 h; in short: as §1
[19] = system: Mus musculus; experiment: Toxicity in CD1 mouse heart at 450 mg/kg, po after 3 days by histological study; type: organism-based; set-up: dose 450 mg/kg, route oral; settings: in vivo, 72 h; in short: as §1
[20] = system: Trypanosoma cruzi; experiment: Growth inhibition of Trypanosoma cruzi Tulahuen 2 epimastigote at 5 uM after 5 days; type: functional; set-up: Activity: scale not given: the % may be the effect or the level left; settings: for inhibition of growth at 5 µM: Trypanosoma cruzi, Tulahuen 2, 120 h, read-out: GI
[21] = system: Mus musculus; experiment: Toxicity in CD1 mouse assessed as survival at 450 mg/kg, po after 3 days; type: organism-based; set-up: dose 450 mg/kg, route oral; settings: in vivo, 72 h; in short: as §3
[22] = system: Mus musculus; experiment: Toxicity in CD1 mouse intestine at 450 mg/kg, po after 3 days by histological study; type: organism-based; set-up: dose 450 mg/kg, route oral; settings: in vivo, 72 h; in short: as §1
[23] = system: Mus musculus; experiment: Toxicity in CD1 mouse assessed as glutamic-oxalacetate transaminase level at 450 mg/kg, po after 3 days; type: organism-based; set-up: dose 450 mg/kg, route oral; settings: in vivo, 72 h
In short: (§5)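 Healthy female CD1 mice (5–7 per group) received a single oral dose of 450 mg/kg or an i.p. dose of 300 mg/kg, with vehicle controls. On day 3 they were sacrificed under ether anaesthesia. Blood was drawn from the subclavian artery and kept at 0 °C in EDTA or heparin. Leukocytes, haemoglobin, haematocrit, GPT and GOT were measured within 24 h and compared with normal ranges.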

[24] = system: Mus musculus; experiment: Toxicity in CD1 mouse assessed as increase in weight respect to day zero at 300 mg/kg, ip after 3 days; type: organism-based; set-up: dose 300 mg/kg, route intraperitoneal; settings: in vivo, 72 h; in short: as §2
[25] = system: Mus musculus; experiment: Toxicity in CD1 mouse assessed as haemoglobin level at 450 mg/kg, po after 3 days; type: organism-based; set-up: dose 450 mg/kg, route oral; settings: in vivo, 72 h; in short: as §5
[26] = system: Mus musculus; experiment: Toxicity in CD1 mouse assessed as leukocyte level at 450 mg/kg, po after 3 days; type: organism-based; set-up: dose 450 mg/kg, route oral; settings: in vivo, 72 h; in short: as §5
[27] = system: Mus musculus; experiment: Toxicity in CD1 mouse assessed as leukocyte level at 300 mg/kg, ip after 3 days; type: organism-based; set-up: dose 300 mg/kg, route intraperitoneal; settings: in vivo, 72 h; in short: as §5
[28] = system: Mus musculus; experiment: Toxicity in CD1 mouse assessed as increase in weight respect to day zero at 450 mg/kg, po after 3 days; settings: in vivo, 72 h
[29] = system: Mus musculus; experiment: Toxicity in CD1 mouse assessed as glutamic-oxalacetate transaminase level at 300 mg/kg, ip after 3 days; type: organism-based; set-up: dose 300 mg/kg, route intraperitoneal; settings: in vivo, 72 h; in short: as §5
[30] = system: Mus musculus; experiment: Toxicity in CD1 mouse assessed as glutamic-pyruvate transaminase level at 300 mg/kg, ip after 3 days; type: organism-based; set-up: dose 300 mg/kg, route intraperitoneal; settings: in vivo, 72 h; in short: as §5
[31] = system: Mus musculus; experiment: Toxicity in CD1 mouse assessed as glutamic-pyruvate transaminase level at 450 mg/kg, po after 3 days; type: organism-based; set-up: dose 450 mg/kg, route oral; settings: in vivo, 72 h; in short: as §5
[32] = system: Mus musculus; experiment: Toxicity in CD1 mouse assessed as hematocrite level at 450 mg/kg, po after 3 days; type: organism-based; set-up: dose 450 mg/kg, route oral; settings: in vivo, 72 h; in short: as §5
[33] = system: Mus musculus; experiment: Toxicity in CD1 mouse assessed as hematocrite level at 300 mg/kg, ip after 3 days; type: organism-based; set-up: dose 300 mg/kg, route intraperitoneal; settings: in vivo, 72 h; in short: as §5
[34] = system: Mus musculus; experiment: Toxicity in CD1 mouse assessed as haemoglobin level at 300 mg/kg, ip after 3 days; type: organism-based; set-up: dose 300 mg/kg, route intraperitoneal; settings: in vivo, 72 h; in short: as §5
[35] = system: Mus musculus; experiment: Toxicity in CD1 mouse assessed as decrease in weight respect to day zero at 300 mg/kg, ip after 3 days; type: organism-based; set-up: dose 300 mg/kg, route intraperitoneal; scale not given: the % may be the effect or the level left; settings: in vivo, 72 h; in short: as §2

SMILES	Activity [1]	Activity [2]	Activity [3]	Activity [4] [%]	Activity [5]	Activity [6]	Activity [7]	Activity [9]	Activity [10] [%]	Activity [11]	Activity [12]	Activity [13]	Activity [15]	Activity [16]	Activity [17]	Activity [18]	Activity [19]	inhibition of growth at 5 µM [20] [%]	Activity [21]	Activity [22]	also measured
COCCNC(=O)N/N=C/c1ccc([N+](=O)[O-])o1	Non-toxic	Non-toxic	Toxic	0	Toxic	Non-toxic	Non-toxic	Toxic	0	Toxic	Non-toxic	Active	Non-toxic	Non-toxic	Active	Non-toxic	Non-toxic	20	Non-toxic	Non-toxic	Activity [8]: 1%; Activity [14]: Non-toxic
CCCCCCOC(=O)N/N=C/C=C/c1ccc([N+](=O)[O-])o1	Non-toxic	Non-toxic	Toxic		Toxic	Non-toxic		Toxic		Non-toxic	Non-toxic	Active	Non-toxic	Non-toxic	Active	Non-toxic	Non-toxic		Non-toxic	Non-toxic	Activity [23]: 164 IU/L; Activity [24]: 2%; Activity [25]: 13.5 g/dL; Activity [26]: 6600 µL⁻¹; Activity [27]: 5300 µL⁻¹; Activity [28]: 2%; Activity [29]: 172 IU/L; Activity [30]: 33 IU/L; Activity [31]: 42 IU/L; Activity [32]: 42.1%; Activity [33]: 22.9%; Activity [20]: 86%; Activity [34]: 12 g/dL
CCCCNC(=O)N/N=C/c1ccc([N+](=O)[O-])o1	Non-toxic	Non-toxic	Toxic	4	Toxic	Toxic	Non-toxic	Toxic	1	Toxic	Non-toxic	Active	Non-toxic	Non-toxic	Active	Non-toxic	Non-toxic	30	Non-toxic	Toxic	Activity [8]: 6%; Activity [14]: Non-toxic
CCCCCCOC(=O)N/N=C/c1ccc([N+](=O)[O-])o1	Non-toxic	Non-toxic	Toxic		Toxic	Non-toxic		Non-toxic			Non-toxic		Non-toxic	Non-toxic		Non-toxic	Non-toxic	93	Non-toxic	Non-toxic	Activity [23]: 192 IU/L; Activity [25]: 10.6 g/dL; Activity [26]: 2700 µL⁻¹; Activity [27]: 4900 µL⁻¹; Activity [28]: 3%; Activity [29]: 140 IU/L; Activity [35]: 0%; Activity [30]: 32 IU/L; Activity [31]: 34 IU/L; Activity [32]: 34.4%; Activity [33]: 38.7%; Activity [34]: 12.3 g/dL
CC1CS(=O)(=O)CCN1/N=C/c1ccc([N+](=O)[O-])o1 (stereo not drawn) [NIFURTIMOX]	Non-toxic	Non-toxic	Toxic	0	Toxic	Non-toxic	Non-toxic	Toxic	6	Non-toxic	Non-toxic		Non-toxic	Non-toxic		Non-toxic	Non-toxic	46	Non-toxic	Non-toxic	Activity [23]: 162 IU/L; Activity [25]: 13.5 g/dL; Activity [26]: 6700 µL⁻¹; Activity [27]: 5100 µL⁻¹; Activity [29]: 177 IU/L; Activity [35]: 3%; Activity [30]: 32.5 IU/L; Activity [31]: 49 IU/L; Activity [32]: 42.4%; Activity [33]: 39.3%; Activity [34]: 13.2 g/dL
